Measured values of several laboratories.
Lines come from different studies, so protocols differ.
Target: Serine/threonine-protein kinase 26 (STK26, Homo sapiens, UniProt Q9P289)

Compound | test | setting | measurement | result
CCN1CCC2(CC1)NC(=O)c1c(c3ccc(Cl)c(Cl)c3n1C)C2C#N (racemic) | thermal stability, DSF | 10 µM | ΔTm | -0.2 °C
CCC(=O)N[C@H]1CC[C@@H](C(=O)N(C)c2ccc(-c3nc4ccccc4o3)cc2)C1 | cell-free assay, competition with immobilised ligand | 1 µM | remaining binding | 76%
Cc1cnc(NC2CCOCC2)nc1-n1cnc(C(=O)NC(CN)c2cc(F)cc(Cl)c2)c1 (stereo not drawn) | enzyme activity, inhibitor, radiometric | 1 µM | remaining activity | 109%
CN1CC(Oc2cnc(C#N)cc2-c2ccn3nc(NC(=O)C4CC4)cc3c2)C1 | enzyme activity, inhibitor | 1 µM | inhibition | -9%
Cc1noc([C@H]2C[C@@H](c3ccc(C(F)(F)F)cc3)CN(C(=O)N3CCS(=O)(=O)C3)C2)n1 | cell-free assay, competition with immobilised ligand | 1 µM | remaining binding | 74%
CC1(C)NC(=O)c2[nH]c3c(Cl)c(Cl)ccc3c2C1C#N (stereo not drawn) | thermal stability, DSF | 10 µM | ΔTm | 2.4 °C
F[C@@H]1CCN(c2nccc(-c3cnn4ncccc34)n2)C1 | cell-free assay | 1 µM | remaining signal | 100%
COc1cc(Nc2cnc(C#N)c(O[C@H](C)CN(C)C)n2)ncc1-c1cnn(C)c1 | enzyme activity, inhibitor, radiometric | 10 µM | remaining activity | 42%
COc1cc2ncnc(Nc3ccc(Oc4ccccc4)c(C)c3C)c2cc1OC | enzyme activity, inhibitor | 1 µM | inhibition | 21%
CC(C)(C)c1nc2c(s1)c1nc(N)ncc1c1ccc(NS(=O)(=O)c3c(F)cccc3F)c(F)c12 | enzyme activity, inhibitor, radiometric | 1 µM | remaining activity | 98%
Nc1nc(Nc2ccccc2)sc1C(=O)c1c(F)cccc1F | enzyme activity, inhibitor | 10 µM | remaining activity | 57%
CN(c1nccc(-c2cnn3ncccc23)n1)C1CC1 | cell-free assay | 1 µM | remaining signal | 100%
CC(=O)N1CCC(c2ccc(C(=O)NC(=N)N)cc2C(F)(F)F)CC1 | cell-free assay, competition with immobilised ligand | 1 µM | remaining binding | 97%
Oc1cccc(-c2nc(N3CCOCC3)c3oc4ncccc4c3n2)c1 | cell-free assay | 0.5 µM | remaining signal | 98.6%
CC1CCCN1c1nccc(-c2cnn3ncccc23)n1 (stereo not drawn) | cell-free assay | 1 µM | remaining signal | 100%
CC/C(=N\NC(=O)NCc1cccc(O)c1)c1ccc(O)c(C)c1O | enzyme activity, inhibitor | 0.1 µM | inhibition | 1.3%
CN1CCC2(CC1)NC(=O)c1c(c3ccc(Cl)c(Cl)c3n1C)C2C#N (racemic) | thermal stability, DSF | 10 µM | ΔTm | 1.7 °C
COc1cc(-c2cc(-c3ccc(N4CCNCC4)cc3)cnc2N)cc(OC)c1OC | enzyme activity, inhibitor | 1 µM | inhibition | 1%
CCCS(=O)(=O)Nc1ccc(F)c(C(=O)c2c[nH]c3ncc(-c4ccc(Cl)cc4)cc23)c1F | enzyme activity, inhibitor | 1 µM | inhibition | < 10%
N#CCCc1ccc2c(c1)-c1[nH]c3ccc([N+](=O)[O-])cc3c1CC(=O)N2 | cell-free assay | 0.5 µM | remaining signal | 65.1%

Compound | test | setting | measurement | result
COc1cc(-c2cc(-c3ccc(N4CCNCC4)cc3)cnc2C)cc(OC)c1OC | enzyme activity, inhibitor | 0.1 µM | inhibition | 9%
O=C(Nc1cnn(-c2csc(C(=O)NC3COC3)c2)c1)Nc1ccccc1Cl | enzyme activity, inhibitor | 5 µM | remaining activity | 98.3%
CCCCNc1ncc2c(-c3ccc(F)cc3)nn(C[C@H]3CC[C@H](N)CC3)c2n1 | target engagement in cells, inhibitor, chemoproteomics | 20 mM | inhibition | 1.8%
O=C1NC(=O)c2cc(Nc3ccc(F)cc3)c(Nc3ccc(F)cc3)cc21 | cell-free assay | 0.5 µM | remaining signal | 99%
FC(F)c1nc2ccccc2n1-c1nc(N2CCOCC2)nc(N2CCOCC2)n1 | enzyme activity, inhibitor | 10 µM | remaining activity | 88%
N#CC1(c2ccccn2)CCN(Cc2cc(C(=O)N3CCCC3)c(=O)n3ccccc23)CC1 | cell-free assay, competition with immobilised ligand | 1 µM | remaining binding | 100%
Cn1c2c(c3ccccc31)C(C#N)C(C)(C)NC2=O (stereo not drawn) | thermal stability, DSF | 10 µM | ΔTm | 1.9 °C
N[C@H]1CCN(c2nccc(-c3cnn4ncccc34)n2)C1 | cell-free assay | 1 µM | remaining signal | 71%
c1ccc(N2CCN(Cc3nc4ccccc4[nH]3)CC2)nc1 | binding, competition with immobilised ligand | 1 µM | remaining binding | 100%
CN(C)c1nccc(-c2cnn3ncccc23)n1 | cell-free assay | 1 µM | remaining signal | 100%
Cc1nccc(COC(=O)N2C[C@@H]3[C@@H](CNC(=O)c4ccc5[nH]nnc5c4)[C@@H]3C2)n1 | cell-free assay, competition with immobilised ligand | 1 µM | remaining binding | 77%
CN(C)C1CCN(CC#Cc2nn(C3CCCC3)c3nc(NCc4ccccc4)ncc23)C1 (stereo not drawn) | enzyme activity, inhibitor, FRET | 1 µM | inhibition | 20%
CC(C)(O)[C@H]1CC[C@H](Nc2ccc3ncc(-c4cccc(C(F)(F)F)c4)n3n2)CC1 | enzyme activity, inhibitor | 1 µM | remaining activity | 109%
c1cnn2ncc(-c3ccnc(N4CCC45COC5)n3)c2c1 | cell-free assay | 1 µM | remaining signal | 64%
Cc1ccc(C(=O)Nc2ccc(CN3CCN(C)CC3)c(C(F)(F)F)c2)cc1C#Cc1cnc2cccnn12 | enzyme activity, inhibitor | 23.5 nM | remaining activity | 86%
O=C(Nc1ccc(Oc2ccc(F)cc2)cc1)N1CCc2ncccc2[C@H]1c1ccc(F)cc1 | cell-free assay, competition with immobilised ligand | 1 µM | remaining binding | 100%
FC(F)(F)Oc1cccc(-c2cnc3ccc(-c4ccncc4)nn23)c1 | enzyme activity, inhibitor, radiometric | 1 µM | activity vs control | 96%
O=C(NC[C@@H]1[C@H]2CN(C(=O)OCc3cc(C(F)(F)F)cc(C(F)(F)F)c3)C[C@@H]12)c1ccc2[nH]nnc2c1 | cell-free assay, competition with immobilised ligand | 1 µM | remaining binding | 76%
Cc1cc(NC(=O)c2cccc3cc(-c4cccc5[nH]nc(N)c45)ccc23)ccc1F | enzyme activity, inhibitor | 0.1 µM | activity vs control | 107%
